PfGluPho inh: PfG6PD (Plasmodium falciparum) enzyme inhibition | actives 0.78% (n = 350,000) | AID 504690 | PfGluPho enzyme, NADPH resazurin-diaphorase fluorescence | inhibition, % at 20 µM;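 active means inhibition reaching at least a set limit at 20 µM in the primary screen, cut at about 59% in these data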;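 further: 0% = DMSO wells with substrate and 100% = DMSO wells lacking glucose-6-phosphate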
TbHK1 inh: blocks Trypanosoma brucei hexokinase 1 activity | recombinant TbHK1, G6PDH-coupled NADH A340 | inhibition, % at 10 µM | actives 0.11% (n = 220,000);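 active means inhibition of 50% or more in the single-dose primary screen; inactive means inhibition below 50%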
Diaphorase inh: inhibits diaphorase or chemically oxidizes, flagging diaphorase assay artifacts | diaphorase resazurin-to-resorufin fluorescence, NADH, 16 min; bacterial (C. kluyveri) enzyme, not human | inhibition, % at 20 µM | actives 0.69% (n = 190,000);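 active means primary screen inhibition at 20 µM above a set limit, cut at about 50% in these data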;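 further: plate controls were DMSO with full reaction for no effect and wells lacking NADH for full effect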
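Assay system: diaphorase enzyme from Clostridium kluyveri. Quantity: enzyme working solution with 0.14 U/mL diaphorase. Schedule: reaction incubation of 16 min at room temperature. Technique: resorufin fluorescence, excitation 544 nm, emission 590 nm. Controls: No-NADH positive control and DMSO neutral control.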
G6PDH counter: inhibits Leuconostoc G6PDH, flagging false hits in G6PDH-based assays; AID 1020; actives 0.12% (n = 200,000); inhibition, % at 5 µM; Purified L. mesenteroides G6PDH, diaphorase/resazurin coupled fluorescence, 45 min; in the data active means inhibition above about 50%
HKDC1 inhibitor: blocks human hexokinase HKDC1 activity; Q2TB90; recombinant HKDC1, G6PDH/diaphorase resazurin coupled fluorescence; inhibition, % at 20 µM; actives 0.16% (n = 340,000); AID 493160;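 active means inhibition above about 35% when tested at 20 µM, limit read from the data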;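 further: plate controls were DMSO wells with enzyme for no effect and DMSO wells lacking enzyme for full effect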
Target sequence (Q2TB90 whole entry, looked up): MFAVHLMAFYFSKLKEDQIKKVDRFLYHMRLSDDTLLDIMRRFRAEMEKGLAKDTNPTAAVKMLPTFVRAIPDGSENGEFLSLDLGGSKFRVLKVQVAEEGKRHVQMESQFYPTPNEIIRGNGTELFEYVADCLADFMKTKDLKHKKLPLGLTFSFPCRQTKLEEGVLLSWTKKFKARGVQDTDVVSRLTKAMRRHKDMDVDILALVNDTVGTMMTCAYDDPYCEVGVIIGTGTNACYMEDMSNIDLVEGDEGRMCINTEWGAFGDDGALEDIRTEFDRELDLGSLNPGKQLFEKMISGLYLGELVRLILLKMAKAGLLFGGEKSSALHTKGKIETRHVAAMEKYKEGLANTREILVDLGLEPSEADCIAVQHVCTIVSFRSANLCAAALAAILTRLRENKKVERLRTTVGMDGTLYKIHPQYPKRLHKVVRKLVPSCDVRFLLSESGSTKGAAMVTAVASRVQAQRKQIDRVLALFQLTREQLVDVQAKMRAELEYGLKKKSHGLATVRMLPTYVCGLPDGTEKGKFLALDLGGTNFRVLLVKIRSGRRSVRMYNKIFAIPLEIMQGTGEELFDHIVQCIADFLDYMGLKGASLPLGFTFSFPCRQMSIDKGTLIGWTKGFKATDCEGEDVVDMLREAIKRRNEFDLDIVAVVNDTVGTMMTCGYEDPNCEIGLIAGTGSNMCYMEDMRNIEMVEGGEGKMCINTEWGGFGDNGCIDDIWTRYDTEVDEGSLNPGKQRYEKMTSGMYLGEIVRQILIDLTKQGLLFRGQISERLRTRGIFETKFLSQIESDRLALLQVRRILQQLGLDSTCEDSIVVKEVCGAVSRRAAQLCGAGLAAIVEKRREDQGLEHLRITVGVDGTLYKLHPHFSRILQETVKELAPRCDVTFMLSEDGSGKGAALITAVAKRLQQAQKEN
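test system = in-house recombinant HK5 (HKDC1) enzyme | amount = HKDC1 at 5 µg/mL | control set = DMSO-enzyme wells negative, buffer-substituted wells positive | compound = one dose of 20 µM, 1% DMSO | schedule = reaction time 90 min, room temperature, protected from light | technique = resorufin fluorescence at 613 nm | reagent = glucose with 1 mM ATP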
Diaph act CS: counter-screen for diaphorase-based assays: diaphorase activators and chemical reducers; Diaphorase/resazurin coupled assay, resorufin fluorescence, 16 min; hits give high values; 1 = vehicle wells, 0 = NADH-free wells; activation factor at 20 µM; actives 0.005% (n = 190,000); AID 1229;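 active means diaphorase activity raised at least twofold by the compound at 20 µM; inactive means activation factor below 2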
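test system = bacterial diaphorase enzyme (C. kluyveri) | quantity = enzyme 0.07 U/mL final | reagent = NADH substrate 0.114 mM plus resazurin dye 0.1 mM, final | incubation = 16 min enzyme reaction, ambient temperature | buffer or medium = HEPES pH 7.4 buffer with MgCl2 and Tween 20 | signal = fluorescence of resorufin, 544 nm excitation, 590 nm emission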
HKDC1 act conf2: confirmation of human HKDC1 activators; shares compounds with HKDC1 inhibitor; recombinant HKDC1, G6PDH/diaphorase resazurin fluorescence; hits give low values; inhibition, % at 20 µM; actives 14% (n = 740);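 active means inhibition at or below a set negative limit, negative inhibition meaning the enzyme was activated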
Starred values were filed as active, the others as inactive; · = no result given; ! = a repeat was not active. Only some compounds are listed: those with a hit (about 1.3% of all), similar ones and a draw of the others.

SMILES	PfGluPho inh	TbHK1 inh	Diaphorase inh	G6PDH counter	HKDC1 inhibitor	Diaph act CS	HKDC1 act conf2
NC(=NCCCCCCN=C(N)/N=C(\N)Nc1ccc(Cl)cc1)/N=C(\N)Nc1ccc(Cl)cc1	46	·	·	·	53*!	·	46
COC(=O)c1c(NC(C)=O)sc(Cc2ccccc2)c1C	28	1	10	3	-77	0.9	-38*
COc1cc2[nH]c(=O)c(C(=O)NCc3ccccc3Cl)c(O)c2cc1OC	9	·	·	·	-6	·	·
CCN(CC)CCCn1c2c(c(SCC(=O)Nc3cc(OC)cc(OC)c3)nc1=O)CCC2	-6	·	·	·	-6	·	·
COc1ccc(NC(=O)Cc2c[nH]c3ccccc23)cc1S(=O)(=O)N1CCCCC1	16	4	20	2	49*	0.8	-35*
Cn1nc(C(=O)OCC(=O)Nc2ccc(C(N)=O)cc2)c2ccccc2c1=O	-6	·	·	·	-3	·	·
Nc1nc(NCc2ccco2)nc(Nc2cccc(F)c2)c1[N+](=O)[O-]	-3	-26	·	·	-3	·	·
O=C1C=C(c2ccc(Cl)c(C(F)(F)F)c2)C[C@@H](c2ccc(Cl)cc2)C1	12	·	·	·	3	·	·
COc1ccc(/C=C2\SC(c3ccc(C)cc3)=NC2=O)cc1OC	56	-25	21	-66	8	0.8	·
NC1=C(Cl)C(=O)c2ccc(S(N)(=O)=O)cc2C1=O	33	·	·	·	-134	·	-43*
O=C(CCc1nnc(-c2ccc3c(c2)OCO3)o1)N1CCC(c2ccc(F)cc2)C1 (stereo not given)	-6	-2	18	4	-6	0.8	·
CCC1C/C(=C\c2cccnc2)C(=O)/C(=C/c2cccnc2)C1 (stereo not given)	15	-20	16	15	35*	0.8	33
CCn1nc(C(=O)Nc2cc(Cl)ccc2-n2cncn2)c2ccccc2c1=O	0	·	·	·	11	·	·
Cn1c(-c2ccccc2)c(C(=O)CC#N)c2ccccc21	-40	-4	2	-1	-45	1	-42*
CC(C)C(NC(=O)c1ccc(F)cc1)C(=O)Nc1cccnc1 (stereo not given)	8	-3	0	8	-8	1	·
O=C(C[n+]1ccc2ccccc2c1)c1cccc2ccccc12	14	-5	45	4	4	0.6	·
COc1cc(/C=C2\SC(=S)N(CCCCC(=O)O)C2=O)ccc1OS(=O)(=O)c1ccc(C)cc1	-5	·	·	·	10	·	·
CCCN(CC(=O)Nc1ccc(F)c(F)c1F)C(=O)Cc1ccc(S(=O)(=O)N2CCOCC2)s1	4	·	·	·	1	·	·
Nn1cnnc1N/N=C/c1cc(Br)cc(Br)c1O	38	18	50*	32	-52	0.5	-32*
CCCCNCCOCCOc1ccccc1-c1ccccc1	6	9	10	9	-59	0.9	-7
O=C(O)c1ccccc1-c1c2cc(I)c(=O)c(I)c-2oc2c(I)c(O)c(I)cc12	-122	·	·	·	69*	·	43
COc1ccc(Nc2nc(-c3ccc(OC)cc3)cs2)cc1	8	0	3	0	-11	1	·
Nc1nc(-c2cccc(Br)c2)cs1	11	-3	5	6	-65	1	-41*
O=c1c2ccccc2nc2n1CCC2	14	-3	15	3	82*	0.9	67
Oc1cc(-c2ccccc2)c2ccccc2c1	101*	25	84*	39	27	0.2	-6
SMILES	PfGluPho inh	TbHK1 inh	Diaphorase inh	G6PDH counter	HKDC1 inhibitor	Diaph act CS	HKDC1 act conf2
CCCCC[C@H](O)/C=C/[C@@H]1[C@@H](C/C=C\CCCC(=O)OC)[C@@H](O)C[C@H]1O	12	-9	10	-3	77*	0.9	61
CCOc1ccc(NC(=O)CSc2nc3ccccc3nc2N2CCCC2)cc1	17	·	·	·	-1	·	·
CCN(CC)S(=O)(=O)c1cccc(C(=O)N/N=C(\C)c2ccc(O)cc2O)c1	-34	-3	16	-15	-43	0.8	-19
COc1ccc(CCNC(=O)CSC2=NS(=O)(=O)c3ccccc3N2)cc1OC	-13	·	·	·	-1	·	·
Cn1cc(/C=C(\NC(=O)c2ccccc2)C(=O)NCCN2CCOCC2)c2ccccc21	4	·	·	·	-3	·	·
CCOc1nc(NC2CCCC2)nc(N2CCC(C)CC2)n1	12	·	·	·	-3	·	·
COc1cc(/C(C)=N/NC(=O)Cc2c(C)[nH][nH]c2=O)ccc1O	2	-19	6	6	11	0.9	·
CCOC(=O)c1cc(-c2ccc(/C=C3/C(=O)N(c4ccc(C(=O)O)cc4)N=C3C)o2)ccc1Cl	12	·	·	·	43*	·	15
Cc1ccc2nc(SCc3nnc(-c4ccccc4)o3)[nH]c2c1	49	-2	26	3	-1	0.7	·
COc1cc(/C=C2/C(=O)NN(c3ccc(Cl)c(Cl)c3)C2=O)cc([N+](=O)[O-])c1O	-12	·	·	·	50*	·	33
Cc1ccc(Nc2c([N+](=O)[O-])ccc3nonc23)c(C)c1	7	·	·	·	-3	·	·
Cc1cc(Oc2ccc(C(C)(C)C)cc2)nc(N2CCOCC2)n1	35	-11	14	4	33	0.9	-37*
COc1ccc(C2=NNC(=Nc3cc(S(=O)(=O)N(C)C)ccc3C)SC2)c(OC)c1	35	-39	·	·	-125	·	-120*
Cc1ccc(S(=O)(=O)N2CCN(C(=O)CN3C(=O)NC4(CCCCC4)C3=O)CC2)c(C)c1	-12	·	·	·	38*	·	-18
CCN=C1NN=C(c2ccc(C)cc2)CS1	51	-9	12	5	-64	0.9	-52*
COc1cc(/C=C2\SC(c3ccc(C)cc3)=NC2=O)cc(OC)c1OC	24	-15	28	-46	2	0.7	·
O=C(CSc1nnc(CCCN2C(=O)c3cccc4cccc(c34)C2=O)n1-c1ccccc1)N1CCCCC1	6	-10	72*	-27	37*	0.3	48
CCCCC(NC(=O)Cc1c(C)c2cc3c(C)c(C)oc3c(C)c2oc1=O)C(=O)O (stereo not given)	-25	·	·	·	2	·	·
Cc1cccc(-c2nnc(-c3ccc4ccccc4c3)o2)c1	35	·	·	·	-4	·	·
CC(=O)Nc1cccc(NC(=O)c2cc3ccccc3o2)c1	-3	-6	24	-3	-1	0.8	·
COc1ccccc1C=NNC(=O)NN=Cc1ccccc1OC	-8	·	·	·	-4	·	·

Screens: PubChem, several laboratories
